# Only some compounds are listed: those with a hit (about 1.2% of all), similar ones and a draw of the others.
# HNF4A DNA FP – change in binding of human HNF4 alpha to DNA. P41235. activity change, % at 10 µM. 360,000 tested, 0.3% active. AID 1224865. HNF4a-FITC DNA binding, fluorescence polarization, 1 h; in the data active means activity change above about 30%, passing the limit was not always enough
# TPT1 inh – inhibitors of Candida albicans tRNA 2'-phosphotransferase TPT1; recombinant caTPT1, FP RNA substrate dephosphorylation; inhibition, % at 5 µM; 300,000 tested, 0.81% active; AID 1962;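 active means inhibition above the mean of all tested compounds plus 3 SD, set per screening campaign, cut at about 24% in these data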;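 further: plate controls were DMSO alone for no effect and ferristatin control at 100 nM for full effect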
# Rtt109 HAT inh – blocks Candida albicans Rtt109/Vps75 acetyltransferase activity | Q5AAJ8 | purified Rtt109/Vps75, ThioGlo CoA-SH fluorescence, 4 h | inhibition, % at 34.9 µM | 330,000 tested, 0.16% active;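 active means inhibition of at least 50% in every replicate; inconclusive means best replicate reaches 50% inhibition but some replicates fall short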
# Target sequence (Q5AAJ8 whole entry, looked up): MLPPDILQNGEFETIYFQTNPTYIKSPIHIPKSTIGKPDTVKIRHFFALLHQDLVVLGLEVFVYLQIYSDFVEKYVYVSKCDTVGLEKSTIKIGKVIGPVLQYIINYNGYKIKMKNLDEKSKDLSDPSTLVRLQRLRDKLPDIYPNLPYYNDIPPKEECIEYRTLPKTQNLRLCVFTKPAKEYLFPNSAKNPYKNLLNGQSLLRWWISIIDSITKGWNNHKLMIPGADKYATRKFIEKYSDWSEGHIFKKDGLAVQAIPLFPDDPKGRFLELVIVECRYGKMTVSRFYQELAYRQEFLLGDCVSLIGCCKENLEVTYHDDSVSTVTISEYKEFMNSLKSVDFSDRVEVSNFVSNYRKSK
# CSN deneddyl inh – inhibitors of human CSN-mediated cullin deneddylation; Q92905; Purified CSN, SCF-Nedd8-OG deneddylation, fluorescence polarization; inhibition, % at 12.5 µM; 360,000 tested, 0.38% active; AID 651999;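 active means pattern-corrected inhibition above about 35%, with an unprinted fluorescence ratio check between 0.5 and 1.5, limit read from the data, passing the limit was not always enough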;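 further: 0% = enzyme with substrate and 100% = substrate without enzyme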
#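 assay system = purified human Csn5 enzyme expressed in HEK293T cells | amount = 0.24 nM enzyme | buffer or medium = Tris/NaCl/DTT buffer, pH 7.5 | reagent = 10 nM SCFSkp2-Nedd8OG | compound = one concentration, 12.5 µM, 0.25% DMSO | times = 90 min reaction at room temperature | signal = FP | read-out basis = % inhibition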
# caTPT1 confirm – confirmation of Candida albicans TPT1 inhibitors; shares compounds with TPT1 inh; recombinant caTPT1, fluorescence polarization, RNase T1 coupled; inhibition, % at 5 µM; 2,400 tested, 74% active; AID 2149;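 active means inhibition above the primary screen limit, the mean inhibition of all tested compounds plus 3 SD, cut at about 25% in these data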
# RNase T1 inh – RNase T1 inhibition in TPT1 counter-screen; shares compounds with TPT1 inh; RNase T1 cleavage, fluorescence polarization, 1536-well; inhibition, % at 5 µM; 2,400 tested, 83% active;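 active means inhibition above the solvent-only control well mean plus 3 SD, limit set per screening run, cut at about 23% in these data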;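 further: plate controls were DMSO wells with enzyme for no effect and wells without RNase T1 for full effect; inhibitors block cleavage so intact labeled substrate keeps polarization high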
# Active calls of the source: *; ? = inconclusive; . = not tested or not shown.
SMILES,HNF4A DNA FP,TPT1 inh,Rtt109 HAT inh,CSN deneddyl inh,caTPT1 confirm,RNase T1 inh
CC(C)(C)C1CCc2c(sc(N)c2C(N)=O)C1 (centres undefined),4,25*,12,11,2,7
CN1C/C(=C\c2ccc(N3CCOCC3)cc2)C(=O)/C(=C/c2ccc(N3CCOCC3)cc2)C1,6,63*,4,13,89*,94*
Cc1cccc(C)c1N1C(=O)[C@@H]2C(c3ccccc3Cl)=NO[C@@H]2C1=O,-5,1,-10,-3,.,.
N#Cc1cc2c(nc1SCC(=O)Nc1sc3c(c1C#N)CCC3)CCC2,0,3,0,4,.,.
O=[N+]([O-])c1ccccc1/C=C/CN1CCN(Cc2ccc3c(c2)OCO3)CC1,-1,1,7,-1,.,.
O=C(O)Cc1sc(NC2CCCCC2)nc1-c1ccc(Cl)cc1,10,137*,1,65*,23,32*
O=C(c1ccco1)[C@@H]1[C@@H]2C(=O)N(c3ccc(F)cc3)C(=O)[C@@H]2[C@H]2C=Cc3ccccc3N21,18,30*,8,6,21,31*
CCN1C(=O)c2ccc(C(=O)O)cc2C1=O,0,-8,.,5,.,.
C=CCn1c(C(CC(C)C)CC(C)O)n[nH]c1=S (centres undefined),-1,43*,1,1,2,4
CCN(CC)Cc1c(O)ccc2c1O/C(=C\C=C\c1ccccc1)C2=O,45,12,-24,37,.,.
CNS(=O)(=O)c1ccc(CNC[C@H]2O[C@@H](n3cnc4c(=O)[nH]c(N)nc43)[C@H](O)[C@@H]2O)cc1,-1,.,.,0,.,.
Cc1c(NC(=O)C(C)OC(=O)c2cccnc2Cl)c(=O)n(-c2ccccc2)n1C (centres undefined),4,.,-8,-4,.,.
CC(C)(C)C(=O)Nc1nc2c(s1)CN(Cc1ccccc1)CC2,0,10,1,5,.,.
Cc1ccc(C2C3=C(CCCC3=O)OC3=C2C(=O)CCC3)cc1,1,54*,5,4,8,10
COc1ccc(C(=O)OCC(N)=O)cc1[N+](=O)[O-],0,2,-6,-5,.,.
O=C1CC(=O)N(Cc2cccs2)C(=O)N1,7,62*,1,12,16,23*
CCOC(=O)C1=C(c2ccccc2)N=c2s/c(=C\c3ccc(O)cc3)c(=O)n2C1c1cccs1 (centres undefined),22,31*,-1,45*,53*,60*
CC(=Nc1cccc(C)c1)c1sc2ccccc2c1O,16,42*,6,9,68*,80*
Cc1ccc(Cn2cc(/C=N/Nc3ccc([N+](=O)[O-])cn3)c3ccccc32)cc1,54*,51*,.,25,34*,44*
O=C(C[n+]1cc(Br)cc2ccccc21)c1ccccc1,26,40*,2,14,48*,64*
COc1ccc2c(c1)c(/C=C/c1cc[n+](C)cc1)cn2C,127,72*,-6,74*,88*,91*
CC[n+]1ccc(/C=C2\Sc3ccccc3N2CCCS(=O)(=O)[O-])c2ccccc21,6,31*,2,1,14,19
O=C(c1ccco1)N1CCN(Cc2csc(-c3ccccc3Cl)n2)CC1,0,5,2,2,.,.
CCn1c(/C=C/c2c(C)[nH]c3ccccc23)nc2ccccc2c1=O,22,38*,-2,-1,59*,71*
O=C(Nc1ccccc1C(F)(F)F)c1ncn[nH]1,4,-2,-2,-2,.,.
COc1ccc(C2=NN(C(=O)CCCC(=O)O)C(c3cn(-c4ccccc4)nc3-c3ccccc3)C2)cc1 (centres undefined),3,0,23,18,.,.
COc1ccc(C2=NN(c3nc(-c4ccccc4)c(CC(=O)O)s3)C(c3ccco3)C2)cc1 (centres undefined),19,60*,4,43*,37*,49*
COc1ccc(CNC(=O)C2(C)Cc3c(-c4cccc(NC(C)=O)c4)ccnc3O2)cc1OC (centres undefined),0,.,.,10,.,.
O=C(O)C(=O)/C(=C\c1cccc(Cl)c1)c1ccc2ccccc2n1,0,30*,-1,0,42*,58*
CNC(=O)NC(=O)C(C)OC(=O)c1c2c(nc3ccccc13)/C(=C/c1cccs1)CC2 (centres undefined),24,27*,1,14,30*,42*
